The source made the active and inactive calls. The rule behind the calls is not given here.
Legend:
[1] = Cytotoxicity against human U373 cells after 72 hrs by MTT assay; format: functional, cell-based, U-373MG ATCC; conditions: U373 MG
Procedure, shortened: (§1)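 Cells plated at 10,000 to 40,000 cells/mL, depending on cell type, and incubated 24 h before treatment. Growth was read after 72 h culture with or without compound. MTT reduction to formazan by living cells was read by spectrophotometry at 570 nm with a 630 nm reference. IC50 growth inhibitory concentrations were derived. NHDF and Wi38 are normal human fibroblasts.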

PC-3 = experiment: Cytotoxicity against human PC3 cells after 72 hrs by MTT assay; format: functional, cell-based; conditions: PC-3, 72 h; procedure, shortened: as §1
A549 = experiment: Cytotoxicity against human A549 cells after 72 hrs by MTT assay; format: functional, cell-based; conditions: A549, 72 h; procedure, shortened: as §1
U-373MG ATCC = experiment: Cytotoxicity against human apoptosis-resistant U373 cells at 5 uM after 2 hrs by computer-assisted phase contrast microscopy; format: functional, cell-based
Procedure, shortened: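 U373 glioblastoma cells were cultured with or without 5 μM compound. Morphology was followed by quantitative computer-assisted phase-contrast videomicroscopy at 100x and 400x magnification over about 2 h after compound addition, to tell cytotoxic from cytostatic effects.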

NHDF = experiment: Cytotoxicity against human NHDF cells after 72 hrs by MTT assay; format: cell-based; procedure, shortened: as §1
[2] = Cytotoxicity against human WI38 cells after 72 hrs by MTT assay; format: cell-based; conditions: wi-38, 72 h; procedure, shortened: as §1

Compound	IC50 [1]	IC50 (PC-3)	IC50 (A549)	Activity (U-373MG ATCC)	Activity (NHDF)	Activity [2]
COc1ccc(-c2c[nH]c3c2C(=O)c2[nH]cc4ccnc-3c24)cc1	> 100 µM	> 100 µM	> 100 µM	–	–	–
COc1ccc(C2CNC3=C2C(=O)c2c4c(cn2S(=O)(=O)c2ccc(C)cc2)CCN=C34)cc1 (stereo unspecified)	30.5 µM	20.5 µM	25.9 µM	–	–	–
COc1ccc(C2CNC3=C2C2=NCCc4cn(S(=O)(=O)c5ccc(C)cc5)c(c42)C3=O)cc1 (stereo unspecified)	18.3 µM	20.5 µM	9.7 µM	–	–	–
COc1ccc(-c2c[nH]c3c2C(=O)c2c(ccn2S(=O)(=O)c2ccc(C)cc2)C3=O)cc1	48.2 µM	48.2 µM	41.3 µM	–	–	–
O=C1c2cc[nH]c2C(=O)c2c(-c3ccc(O)cc3)c[nH]c21	37 µM	> 100 µM	74.5 µM	–	–	–
COc1ccc(-c2c[nH]c3c2C(=O)c2c(CCN)cn(S(=O)(=O)c4ccc(C)cc4)c2C3=O)cc1	3.2 µM	4.2 µM	4.1 µM	Active	Toxic	Toxic
COc1ccc(-c2c[nH]c3c2C(=O)c2c4c(cn2S(=O)(=O)c2ccc(C)cc2)CCN=C34)cc1	41.4 µM	> 100 µM	3.1 µM	–	–	–
O=C1c2[nH]cc3c2C(=NCC3)c2[nH]cc(-c3ccc(O)cc3)c21	62.2 µM	63.7 µM	35.2 µM	–	–	–
O=C1c2[nH]cc3c2C(=NCC3)c2c(-c3ccc(O)cc3)c[nH]c21 [TSITSIKAMMAMINE A]	18.1 µM	23 µM	15.6 µM	–	–	–
COc1ccc(C2C=NC3=C2C(=O)c2cc[nH]c2C3=O)cc1 (stereo unspecified)	7.6 µM	> 100 µM	7.8 µM	–	–	–
COc1ccc(-c2c[nH]c3c2C(=O)c2[nH]cc4c2C3=NCC4)cc1	4.1 µM	55.7 µM	38.1 µM	–	–	–
COc1ccc(-c2c[nH]c3c2C2=NCCc4cn(S(=O)(=O)c5ccc(C)cc5)c(c42)C3=O)cc1	57.4 µM	> 100 µM	15.4 µM	–	–	–
COc1ccc(-c2c[nH]c3c2-c2nccc4c[nH]c(c24)C3=O)cc1	97.8 µM	88.8 µM	80.6 µM	–	–	–
COc1ccc(C(O)CNC2=CC(=O)c3c(ccn3S(=O)(=O)c3ccc(C)cc3)C2=O)cc1 (stereo unspecified)	56.4 µM	37.3 µM	70.2 µM	–	–	–
COc1ccc(C2CNC3=C2C(=O)c2ccn(S(=O)(=O)c4ccc(C)cc4)c2C3=O)cc1 (stereo unspecified)	47.2 µM	37.5 µM	35.4 µM	–	–	–
COc1ccc(-c2c[nH]c3c2C(=O)c2[nH]ccc2C3=O)cc1	> 100 µM	> 100 µM	> 100 µM	–	–	–
COc1ccc(-c2c[nH]c3c2C2=NCCc4c[nH]c(c42)C3=O)cc1	> 100 µM	> 100 µM	> 100 µM	–	–	–
O=C1C2=C(N=CC2c2ccc(O)cc2)C(=O)c2[nH]ccc21 (stereo unspecified)	> 100 µM	> 100 µM	> 100 µM	–	–	–
COc1ccc(C2CNC3=C2C(=O)c2c(ccn2S(=O)(=O)c2ccc(C)cc2)C3=O)cc1 (stereo unspecified)	51.9 µM	33.7 µM	52.4 µM	–	–	–
COc1ccc(C(O)CNC2=CC(=O)c3ccn(S(=O)(=O)c4ccc(C)cc4)c3C2=O)cc1 (stereo unspecified)	29.2 µM	> 100 µM	> 100 µM	–	–	–
COc1ccc(-c2c[nH]c3c2C(=O)c2c(c(CCN)cn2S(=O)(=O)c2ccc(C)cc2)C3=O)cc1	8.5 µM	31.3 µM	11.2 µM	–	Non-toxic	Non-toxic
COc1ccc(-c2c[nH]c3c2C(=O)c2ccn(S(=O)(=O)c4ccc(C)cc4)c2C3=O)cc1	> 100 µM	24.6 µM	77.6 µM	–	–	–

Reference: ChEMBL document CHEMBL1154696, “Synthesis and antitumor evaluation of analogues of the marine pyrroloiminoquinone tsitsikammamines” (Eur J Med Chem, 2010)
